Data on 29 compounds can be found in ChEMBL document CHEMBL1156810, “Synthesis and structure-activity relationships of azamacrocyclic C-X-C chemokine receptor 4 antagonists: analogues containing a single azamacrocyclic ring are potent inhibitors of T-cell tropic (X4) HIV-1 replication” (J Med Chem, 2010).

In one data set the test system is Human immunodeficiency virus 1. In words: Antiviral activity against HIV1 3B infected in human MT4 cells assessed as inhibition of virus replication after 4 days by MTT assay. In kind it is functional, organism-based. Particulars: Human immunodeficiency virus 1, 3B, MT4, 96 h. On the technique in general: Tetrazolium assays rely on reduction of a dye to a coloured formazan, in cell work by metabolically active cells.
Usually EC50 stands for the midpoint of the concentration-response curve. For `c1ccc(CNCc2ccc(CN3CCNCCCCCCc4cccc(n4)C3)cc2)nc1`, the EC50 is 4.56 µM.

Test system in a further data set: not listed separately
Nature of the data set: Therapeutic index, ratio of CC50 for human MT4 cells to EC50 for HIV1 3B. In kind it is cell-based.
Settings: not given
An outline of the steps:
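Selectivity index calculated as CC50 divided by EC50. Both come from parallel 5-day MTT viability assays in MT-4 cells, mock-infected or infected with HIV-1 IIIB at MOI 0.01.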
In the case of `c1ccc(CNCc2ccc(CN3CCCNCCNCCCNCC3)cc2)nc1`, the selectivity ratio was greater than 12000.

Another data set relates to Human immunodeficiency virus 1. In words: Antiviral activity against HIV1 3B infected in human MT4 cells assessed as inhibition of virus replication after 5 days by MTT assay. Particulars: Human immunodeficiency virus 1, 3B, MT4, 120 h.
With `FC1CCCNCCN(Cc2ccc(CNCc3ccccn3)cc2)CCNCCC1`, the EC50 was 1.24 µM.

With `c1cc(CNCc2ccc(CN3CCCNCCNCCCNCC3)cc2)ccn1`, the concentration for a half-maximal effect (EC50) was found to be 9.98 µM.

With `c1ccc(CCNCc2ccc(CN3CCCNCCNCCCNCC3)cc2)nc1`, the EC50 turned out to be 49.1 µM.

With `[O-][S+]1CCCNCCN(Cc2ccc(CNCc3ccccn3)cc2)CCNCCC1`, the EC50 was found to be 0.485 µM.

Regarding `c1ccc(CNCc2ccc(CN3CCNCCCSCCCNCC3)cc2)nc1`, the half-maximal effective concentration (EC50) stood at 0.013 µM.

`c1ccc(CNCc2ccc(CN3CCCCCCCNCCNCC3)cc2)nc1`: the half-maximal effective concentration (EC50) was 11.1 µM.

For the compound `CN(Cc1ccc(CN2CCCNCCNCCCNCC2)cc1)Cc1ccccn1`, the EC50 was 0.416 µM.

Consider `c1ccc(CNCc2ccc(CN3CCNCCCCCCCNCC3)cc2)nc1`, for which the EC50 stood at 0.043 µM.

With `c1ccc(CNCc2ccc(CN3CCNCCCCCc4cccc(n4)CC3)cc2)nc1`, the EC50 was found to be 1.25 µM.

For the compound `c1ccc(CNCc2ccc(CC3CCNCCCOCCCNCC3)cc2)nc1`, the half-maximal effective concentration (EC50) came to 0.426 µM.

As for `c1ccc(CNCc2ccc(CN3CCNCCCOCCCNCC3)cc2)nc1`, the EC50 was 0.004 µM.

Regarding `c1cncc(CNCc2ccc(CN3CCCNCCNCCCNCC3)cc2)c1`, the EC50 amounted to 8.47 µM.

`O=S1(=O)CCCNCCN(Cc2ccc(CNCc3ccccn3)cc2)CCNCCC1`: the EC50 was 11.9 µM.

As for `Nc1ccc(CNCc2ccc(CN3CCCNCCNCCCNCC3)cc2)cc1`, the EC50 amounted to 0.717 µM.

For `FC1(F)CCCNCCN(Cc2ccc(CNCc3ccccn3)cc2)CCNCCC1`, the 50% effective concentration (EC50) was found to be 0.92 µM.

Regarding `c1ccc(CNCc2ccc(CC3CCNCCCCCCCNCC3)cc2)nc1`, the concentration giving a half-maximal response (EC50) was found to be 2.19 µM.

For the compound `O=C1CN(Cc2ccc(CNCc3ccccn3)cc2)CCc2cccc(n2)CCCCCN1`, the EC50 is 126 µM.

Regarding `c1ccc(CNCc2ccc(CN3CCNCCNCCc4cccc(n4)CC3)cc2)nc1`, the EC50 worked out at 0.063 µM.

Regarding `c1cc(CN2CCCNCCNCCCNCC2)ccc1CN1CCCNCCNCCCNCC1` [PLERIXAFOR], the EC50 was 0.004 µM.

`c1ccc(CNCc2ccc(CC3CCNCCc4cccc(n4)CCNCC3)cc2)nc1`: the half-maximal effective concentration (EC50) stood at 0.217 µM.

Regarding `c1ccc(CNCc2ccc(CN3CCNCCc4cncc(c4)CCNCC3)cc2)nc1`, the EC50 was found to be 0.104 µM.

In the case of `c1ccc(CNCc2ccc(CN3CCCNCCNCCCNCC3)cc2)nc1`, the 50% effective concentration (EC50) was 0.009 µM.

For `c1ccc(CNCc2ccc(CN3CCNCCc4cccc(n4)CCNCC3)cc2)nc1`, the 50% effective concentration (EC50) stood at 0.001 µM.

As to `Nc1ccccc1CNCc1ccc(CN2CCCNCCNCCCNCC2)cc1`, the EC50 was found to be 1.82 µM.

`c1ccc(CNCc2ccc(CN3CCNCCc4cccc(c4)CCNCC3)cc2)nc1`: the concentration for a half-maximal effect (EC50) is 0.04 µM.

As to `Cc1cnc(CNCc2ccc(CN3CCCNCCNCCCNCC3)cc2)cn1`, the concentration giving a half-maximal response (EC50) is 1.9 µM.

Take `c1ccc(CNCc2ccc(CN3CCCNCCNCCCNCC3)cc2)cc1`: the EC50 worked out at 0.491 µM.

In the case of `c1ccc(CNCc2ccc(CN3CCNCCNCCc4cccc(c4)CC3)cc2)nc1`, the EC50 is 14.1 µM.
